Sampled rows, rich in hits. Any-hit rate of the full collection: about 3.9%.
TMEM16A inh: inhibitors of mouse TMEM16A calcium-activated chloride channel | hit rate 1.2% among 310,000 | HEK293 TMEM16A/YFP iodide influx fluorescence, ionomycin | Q8BHY3 | normalized B-score (activity score, 25-100; higher = stronger inhibition) at 10 µM;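 active = ratio plate-corrected score three or more library SD toward inhibition, starting fluorescence score within five deviations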;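 also: score derived from kinetic fluorescence span divided by baseline fluorescence per well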
TMEM16A act: activators or potentiators of mouse TMEM16A chloride channel; B-score at 10 µM; hit rate 0.3% among 340,000; Q8BHY3; HEK293 TMEM16A/YFP-H148Q/I152L, iodide quench fluorescence; hits give low values;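 active = fluorescence-ratio B-score plate-corrected deviation score at least 3 library SD below zero, with starting fluorescence score within 5 deviations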;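 also: channel opened by trigger with iodide after compound preincubation; score built on the fluorescence ratio of max minus min over baseline; more negative score means more quench and so TMEM16A activation or potentiation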
TAAR1 antag: antagonists of human TAAR1; Q96RJ0; CHO RD-HGA16 TAAR1, Fluo-8 calcium fluorescence, antagonist; inhibition, % at 3 µM; hit rate 1.5% among 360,000; AID 624466;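 active = inhibition above a per-plate cutoff, the mean inhibition of test compounds on that plate plus 3 SD, cut at about 49% in these data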;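 also: 0% = DMSO plus EC80 beta-PEA response and 100% = DMSO alone without agonist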
Target sequence (Q96RJ0 whole entry, looked up): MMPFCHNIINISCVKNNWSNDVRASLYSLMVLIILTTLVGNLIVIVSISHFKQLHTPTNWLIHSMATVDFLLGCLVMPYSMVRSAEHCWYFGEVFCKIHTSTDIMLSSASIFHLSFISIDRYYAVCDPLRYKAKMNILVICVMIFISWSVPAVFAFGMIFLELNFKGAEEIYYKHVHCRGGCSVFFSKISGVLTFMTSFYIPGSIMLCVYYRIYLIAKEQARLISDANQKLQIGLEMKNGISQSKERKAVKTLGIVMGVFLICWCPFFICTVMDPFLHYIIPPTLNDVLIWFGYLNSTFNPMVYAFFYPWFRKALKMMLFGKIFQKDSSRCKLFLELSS
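Test system – hTAAR1-expressing CHO RD-HGA16 cells, Gα16-coupled · Also added – β-PEA at EC80 concentration, post-compound challenge · Compound – 3 µM, single point · Incubation – dye loading 75 min at 37 °C, then 30 min room temperature · Measured by – Fluo-8 intracellular calcium dye fluorescence, real-time kinetic reads · Benchmarks – vehicle and agonist controls · Replicates – singlicate, one well per test compound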
CRFR2-BP ag: CRF-BP/CRF-R2 complex agonism | HEK293 CRF-R2/CRF-BP, calcium dye fluorescence (FLIPR); percent of saturating CRF peptide response | activation, % at 13.2 µM | hit rate 0.46% among 350,000;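 active = activation of at least 50%, plus an integration ratio under a set limit after plate pattern correction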;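 also: plate controls were neutral control wells without compound for no effect and CRF at EC100 for full effect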
TAAR1 agonist: human TAAR1 agonism; Q96RJ0; CHO RD-HGA16 TAAR1, Fluo-8 calcium fluorescence; vehicle wells 0%, saturating PEA agonist 100%; activation, % at 3 µM; hit rate 0.99% among 360,000;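 active = activation above the mean activation of all test compounds in the run plus 3 SD, cut at about 38% in these data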
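System: CHO-derived RD-HGA16 cells with stable Gα16 and human TAAR1. Times: 17-24 h plating, Fluo-8 75 min 37 °C, 30 min RT. Measured by: calcium-sensitive Fluo-8 signal, excitation 470-495, emission 515-575 nm. Read-out basis: % activation relative to PEA EC100 response. Control set: DMSO and PEA EC100. Repeats: no replicates (n 1).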
CRFR2-BP antag: CRF-BP/CRF-R2 complex antagonism. HEK293 CRF-R2/CRF-BP, CRF-induced calcium fluorescence. inhibition, % at 11.8 µM. hit rate 0.59% among 350,000. AID 588475;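 active = inhibition of the ligand-induced calcium signal above about 50% at the single tested concentration, limit read from the data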
TMEM16A reconf: reconfirmed blocker of mouse TMEM16A calcium-activated chloride channel; shares compounds with TMEM16A inh; HEK293 TMEM16A/YFP-H148Q, iodide quench fluorescence; ionomycin added to raise cell calcium; inhibition, % at 10 µM; hit rate 39% among 2,300;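 active = mean duplicate percent inhibition, scaled so buffer wells are 0 and the reference blocker 100, over three buffer SD above buffer mean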
HEK293 Ca mobil: alters calcium mobilization in TMEM16A HEK293 cells, counter-screen; shares compounds with TMEM16A inh; TMEM16A/YFP HEK293, Fluo4 calcium mobilization; calcium response (% of ionomycin), % at 10 µM; hit rate 2% among 2,300; AID 652231;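 active = duplicate-averaged calcium signal over 20% of the ionomycin maximum, relative to buffer baseline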;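 also: each well's signal is peak minus trough fluorescence divided by its pre-addition baseline; 0% = buffer wells and 100% = ionomycin wells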
Parental YFP cnt: parental YFP-HEK293 iodide quench counter-screen activity; 2,300 tested, under 10 active; shares compounds with TMEM16A inh; ionomycin; YFP ratio F(max-min)/F0 at 10 µM;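 active = yellow fluorescent protein signal ratio exceeding the buffer control mean by over 5 SD of those controls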;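 also: ratio is mean of duplicate wells from kinetic YFP trace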
ClC-1 rat inh: selectivity of TMEM16A inhibitors: inhibition of rat ClC-1 chloride channel. shares compounds with TMEM16A inh. 2,300 tested, under 10 active. CHO ClC-1-YFP, iodide influx fluorescence quench; iodide control reads 0, buffer control 100. AID 652236. ratio percent, % at 10 µM;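 active = duplicate-mean ratio percent above the mean of iodide-only control wells, which defines zero, plus 5 of their SD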;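 also: higher percent means stronger block of ClC-1 iodide influx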
Active calls of the source: *; i = inactive; . = not tested or not shown.

SMILES	TMEM16A inh	TMEM16A act	TAAR1 antag	CRFR2-BP ag	TAAR1 agonist	CRFR2-BP antag	TMEM16A reconf	HEK293 Ca mobil	Parental YFP cnt	ClC-1 rat inh
N#Cc1ccc(NC(=O)CN2C(=O)NC3(CCCC3)C2=O)cc1	i	i	-12	0	5	-7	.	.	.	.
Cc1ccc(S(=O)(=O)N2CCN(C(=O)C(Cc3ccccc3)NC(=O)c3ccccc3)CC2)cc1 (stereo not given)	.	i	28	0	11	-4	.	.	.	.
COc1ccc([C@@H](C)NC(=O)c2ccc3oc(C(C)C)nc3c2)cc1	i	i	-26	-3	3	2	.	.	.	.
COc1ccc(-n2c(SCC(=O)N(C)C3CCS(=O)(=O)C3)nc3ccc(O)cc3c2=O)cc1OC (stereo not given)	.	i	-30	-1	2	1	.	.	.	.
O=C(CN(Cc1ccco1)C(=O)c1cc(=O)[nH]c2ccccc12)Nc1ccccc1Br	100*	i	8	2	10	-43	i	i	-1.1	-2
Cn1c(Cc2ccccc2)nnc1SCC(=O)NC1CCCC1	100*	i	1	2	4	5	i	i	-1.1	-14
CCN(c1cccc(C(F)(F)F)c1)S(=O)(=O)c1ccc2c(c1)CCN2C(=O)C1CC1	100*	i	61*	1	6	9	i	i	-1.2	-17
COc1ccc(SCC(=O)Nc2ccc(N3CCN(C)CC3)c(F)c2)cc1	i	i	2	0	25	-8	.	.	.	.
CC12C(=O)N(c3ccc(C(=O)N4CCOCC4)cc3)C(=O)C1C1c3ccccc3C2c2ccccc21 (stereo not given)	i	.	-2	.	18	.	.	.	.	.
CCC1(C(=O)O)NC(c2cc(OC)ccc2O)C2C(=O)N(Cc3ccccc3)C(=O)C21 (stereo not given)	i	i	-14	1	2	-2	.	.	.	.
CC(C)Oc1ccc(C(CC(=O)O)NC(=O)C(Sc2ccccc2)c2ccccc2)cc1 (stereo not given)	i	i	12	0	2	-15	.	.	.	.
CCN(CC)S(=O)(=O)c1cccc(NC(=O)COc2ccc(Cl)cc2Br)c1	25*	i	28	0	8	1	i	i	-0.98	-8
O=C(NC(NC(=S)Nc1ccc(Cl)c(Cl)c1)C(Cl)(Cl)Cl)c1ccco1 (stereo not given)	100*	i	7	1	9	24	36%*	i	-0.88	-21
CC(Sc1nc2ccccc2s1)C(=O)c1c(N)n(C)c(=O)n(C)c1=O (stereo not given)	100*	i	-2	0	7	9	i	i	-1.2	-8
CN(C)CCNCc1ccc(OC2CCCC2)cc1	i	i	4	-1	3	-9	.	.	.	.
CCOC(=O)c1ccc(NC(=O)COc2ccc(CNC3CCCCC3)cc2OC)cc1	i	i	12	0	0	0	.	.	.	.
N#CCN1CCN(CC(=O)c2ccc(Br)cc2)CC1	i	i	-21	0	1	3	.	.	.	.
CCCN(CC(=O)c1cc(C)n(C)c1C)S(=O)(=O)c1cccc(C(F)(F)F)c1	100*	i	9	1	2	11	i	i	-0.85	-6
CCOc1cc(/C=N/N=C(/N)c2nonc2N)cc(Br)c1OCc1ccc(Cl)cc1	100*	i	-27	3	6	-10	i	i	-1	1

Source: PubChem
